Test results published in ChEMBL document CHEMBL1153232, “Synthesis and screening of a CaaL peptide library versus FTase reveals a surprising number of substrates” (Bioorg Med Chem Lett, 2010).
The source made the active and inactive calls. The rule behind the calls is not given here. Peptide text beside a SMILES is read from it. * marks the point of attachment. Dansyl = CN(C)c1cccc2c(S(=O)(=O)*)cccc12

Assays:
[1] = target: Protein farnesyltransferase subunit beta (Homo sapiens) (UniProt P49356); experiment: Substrate activity for FTase assessed as increase in fluorescence by spectrofluorimetry in presence of farnesyl diphosphate relative to DnGCVLS; design: concentration or dose not given beside the values
Chain of Protein farnesyltransferase subunit beta (Homo sapiens) (P49356 whole entry): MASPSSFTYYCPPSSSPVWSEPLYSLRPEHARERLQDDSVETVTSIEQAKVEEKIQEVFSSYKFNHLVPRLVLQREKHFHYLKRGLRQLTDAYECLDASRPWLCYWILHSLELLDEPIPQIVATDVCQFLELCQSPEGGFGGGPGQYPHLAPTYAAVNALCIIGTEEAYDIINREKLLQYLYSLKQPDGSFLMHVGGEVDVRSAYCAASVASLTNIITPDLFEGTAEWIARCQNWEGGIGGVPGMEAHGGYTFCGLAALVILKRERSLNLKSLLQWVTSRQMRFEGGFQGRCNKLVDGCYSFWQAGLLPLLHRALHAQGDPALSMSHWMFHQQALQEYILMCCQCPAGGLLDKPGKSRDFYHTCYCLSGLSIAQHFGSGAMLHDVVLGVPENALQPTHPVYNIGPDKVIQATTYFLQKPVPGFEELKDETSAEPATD

[2] = target: Protein farnesyltransferase subunit beta (Homo sapiens) (UniProt P49356); experiment: Activity at FTase assessed as formation of farnesylated peptide after 60 mins by HPLC
Procedure, shortened: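 Peptide (3 μM) with 9 μM FPP and recombinant mammalian FTase (0.05 μM), incubated 60 min. HPLC scored conversion to farnesylated peptide: complete; nearly complete; 25% to 50%; less than 25%; no product.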

| Structure (SMILES) | Activity [1] | Activity [2] |
| --- | --- | --- |
| CC(C)C[C@H](NC(=O)[C@H](Cc1ccc(O)cc1)NC(=O)[C@H](C)NC(=O)[C@H](CS)NC(=O)CNS(=O)(=O)c1cccc2c(N(C)C)cccc12)C(=O)O (Dansyl-GCAYL-OH) | 0% | inactive |
| CC(C)C[C@H](NC(=O)[C@H](CO)NC(=O)[C@H](CS)NC(=O)[C@H](CS)NC(=O)CNS(=O)(=O)c1cccc2c(N(C)C)cccc12)C(=O)O (Dansyl-GCCSL-OH) | 0% | inactive |
| CC(C)C[C@H](NC(=O)[C@H](CCCCN)NC(=O)[C@H](CCC(=O)O)NC(=O)[C@H](CS)NC(=O)CNS(=O)(=O)c1cccc2c(N(C)C)cccc12)C(=O)O (Dansyl-GCEKL-OH) | 0% | inactive |
| CC(C)C[C@H](NC(=O)[C@H](CS)NC(=O)CNC(=O)[C@H](CS)NC(=O)CNS(=O)(=O)c1cccc2c(N(C)C)cccc12)C(=O)O (Dansyl-GCGCL-OH) | 0% | inactive |
| CC(C)C[C@H](NC(=O)CNC(=O)CNC(=O)[C@H](CS)NC(=O)CNS(=O)(=O)c1cccc2c(N(C)C)cccc12)C(=O)O (Dansyl-GCGGL-OH) | 0% | inactive |
| CC(C)C[C@H](NC(=O)[C@H](CCC(N)=O)NC(=O)CNC(=O)[C@H](CS)NC(=O)CNS(=O)(=O)c1cccc2c(N(C)C)cccc12)C(=O)O (Dansyl-GCGQL-OH) | 0% | inactive |
| CC(C)C[C@H](NC(=O)[C@H](C)NC(=O)[C@H](Cc1cnc[nH]1)NC(=O)[C@H](CS)NC(=O)CNS(=O)(=O)c1cccc2c(N(C)C)cccc12)C(=O)O (Dansyl-GCHAL-OH) | 0% | inactive |
| CC(C)C[C@H](NC(=O)[C@@H]1CCCN1C(=O)[C@H](Cc1cnc[nH]1)NC(=O)[C@H](CS)NC(=O)CNS(=O)(=O)c1cccc2c(N(C)C)cccc12)C(=O)O (Dansyl-GCHPL-OH) | 0% | inactive |
| CC(C)C[C@H](NC(=O)[C@@H](NC(=O)[C@H](CCCCN)NC(=O)[C@H](CS)NC(=O)CNS(=O)(=O)c1cccc2c(N(C)C)cccc12)C(C)C)C(=O)O (Dansyl-GCKVL-OH) | < 5% | – |
| CC[C@H](C)[C@H](NC(=O)[C@@H]1CCCN1C(=O)[C@H](CS)NC(=O)CNS(=O)(=O)c1cccc2c(N(C)C)cccc12)C(=O)N[C@@H](CC(C)C)C(=O)O (Dansyl-GCPIL-OH) | < 5% | – |
| CC(C)C[C@H](NC(=O)[C@H](CC(C)C)NC(=O)[C@H](CCCNC(=N)N)NC(=O)[C@H](CS)NC(=O)CNS(=O)(=O)c1cccc2c(N(C)C)cccc12)C(=O)O (Dansyl-GCRLL-OH) | < 5% | – |

Next, values leading:

| Activity [1] | Activity [2] | Structure (SMILES) |
| --- | --- | --- |
| < 5% | – | CC(C)C[C@H](NC(=O)[C@H](CC(C)C)NC(=O)[C@H](C)NC(=O)[C@H](CS)NC(=O)CNS(=O)(=O)c1cccc2c(N(C)C)cccc12)C(=O)O (Dansyl-GCALL-OH) |
| < 5% | – | CC(C)C[C@H](NC(=O)[C@H](CC(C)C)NC(=O)[C@H](CS)NC(=O)[C@H](CS)NC(=O)CNS(=O)(=O)c1cccc2c(N(C)C)cccc12)C(=O)O (Dansyl-GCCLL-OH) |
| < 5% | – | CC(C)C[C@H](NC(=O)[C@H](CC(C)C)NC(=O)[C@H](CC(C)C)NC(=O)[C@H](CS)NC(=O)CNS(=O)(=O)c1cccc2c(N(C)C)cccc12)C(=O)O (Dansyl-GCLLL-OH) |
| < 5% | – | CC(C)C[C@H](NC(=O)[C@@H](NC(=O)[C@H](CC(C)C)NC(=O)[C@H](CS)NC(=O)CNS(=O)(=O)c1cccc2c(N(C)C)cccc12)C(C)C)C(=O)O (Dansyl-GCLVL-OH) |
| 0% | – | CC(C)C[C@H](NC(=O)[C@@H](NC(=O)[C@H](CO)NC(=O)[C@H](CS)NC(=O)CNS(=O)(=O)c1cccc2c(N(C)C)cccc12)C(C)C)C(=O)O (Dansyl-GCSVL-OH) |
| 0% | – | CC(C)C[C@H](NC(=O)[C@H](CC(C)C)NC(=O)[C@@H](NC(=O)[C@H](CS)NC(=O)CNS(=O)(=O)c1cccc2c(N(C)C)cccc12)[C@@H](C)O)C(=O)O (Dansyl-GCTLL-OH) |
| < 5% | – | CC(C)C[C@H](NC(=O)[C@H](CC(C)C)NC(=O)[C@@H](NC(=O)[C@H](CS)NC(=O)CNS(=O)(=O)c1cccc2c(N(C)C)cccc12)C(C)C)C(=O)O (Dansyl-GCVLL-OH) |
